# Reference: ChEMBL document CHEMBL2331552, “Identification of RO4597014, a Glucokinase Activator Studied in the Clinic for the Treatment of Type 2 Diabetes” (ACS Med Chem Lett, 2013)
# Columns and labels:
# Mus musculus [1] = test: Antidiabetic activity in C57Bl/6J mouse assessed as change in blood glucose level at 50 mg/kg, po after 4 hrs relative to vehicle-treated control; type: functional
# Procedure, shortened: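 C57Bl/6J mice, 2 months old, n = 6 per group, fasted 2 h, received 50 mg/kg orally or vehicle. Blood was sampled at 2, 4, 6 and 8 h after dosing. The recorded value is % blood glucose change versus vehicle at 4 h.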
# [2] = target: T1, Hexokinase-4 (Homo sapiens) (UniProt P35557); test: Activation of glucokinase (unknown origin) using glucose as substrate assessed as stimulation concentration required to achieve 150% activity relative to control
# T1 sequence (whole entry): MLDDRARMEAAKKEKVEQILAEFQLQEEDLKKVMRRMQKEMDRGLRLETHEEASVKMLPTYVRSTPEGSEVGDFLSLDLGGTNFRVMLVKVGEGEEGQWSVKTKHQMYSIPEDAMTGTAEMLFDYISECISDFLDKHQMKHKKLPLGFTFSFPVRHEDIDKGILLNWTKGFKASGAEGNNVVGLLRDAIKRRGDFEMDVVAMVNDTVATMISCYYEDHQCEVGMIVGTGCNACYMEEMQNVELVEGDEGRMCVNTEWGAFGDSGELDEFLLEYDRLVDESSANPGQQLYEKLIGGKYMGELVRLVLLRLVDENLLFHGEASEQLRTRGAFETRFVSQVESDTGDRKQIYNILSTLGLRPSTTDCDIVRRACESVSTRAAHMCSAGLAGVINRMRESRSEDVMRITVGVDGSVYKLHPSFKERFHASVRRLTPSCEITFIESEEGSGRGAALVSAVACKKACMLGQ
# Procedure, shortened: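 Read-out is the compound concentration giving GK activity 150% of control (SC1.5). Values are means of at least three independent assays. Assay CV averaged 15%.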
# hERG (KCNH2) = hERG (KCNH2) (Homo sapiens, UniProt Q12809); test: Inhibition of human ERG channel at 10 uM by patch clamp method
# Mus musculus [3] = test: Antidiabetic activity in po dosed diet induced obese C57Bl/6J mouse assessed as lowering blood glucose level; type: functional, organism-based
# Procedure, shortened: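 Diet-induced obese C57Bl/6J mice were used: 6 months old, 4 months on high-fat diet, n = 9 per dose. Oral doses were 7.5, 15 and 30 mg/kg, with glucose followed at 2 and 4 h post-dose. The dose giving 25% glucose lowering (ED25) was reported.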
# [4] = Cmax in dog at 30 mg/kg, po; type: ADME, organism-based, Canis lupus familiaris; set-up: dose 30 mg/kg, route oral; settings: in vivo
# [5] = Clearance in C57Bl/6J mouse at 10 mg/kg, iv; type: ADME, organism-based; set-up: dose 10 mg/kg, route intravenous; settings: in vivo
# [6] = AUC (0 to infinity) in dog at 30 mg/kg, po; type: ADME, organism-based, Canis lupus familiaris; set-up: time infinity, dose 30 mg/kg, route oral; settings: plasma
# [7] = Lipophilicity, log D of the compound at pH 7.4; type: physicochemical; settings: buffer
# [8] = AUC (0 to infinity) in C57Bl/6J mouse at 10 mg/kg, iv; type: ADME, organism-based; set-up: time infinity, dose 10 mg/kg, route intravenous; settings: plasma
# [9] = AUC (0 to infinity) in C57Bl/6J mouse at 30 mg/kg, po; type: ADME, organism-based; set-up: time infinity, dose 30 mg/kg, route oral; settings: plasma
# [10] = Oral bioavailability in dog at 30 mg/kg; type: ADME, organism-based, Canis lupus familiaris; settings: in vivo
# [11] = Oral bioavailability in C57Bl/6J mouse at 30 mg/kg; type: ADME, organism-based; settings: in vivo
# Mus musculus [12] = test: Antidiabetic activity in po dosed diet induced obese C57Bl/6J mouse assessed as reduction in blood glucose level after 2 to 4 hrs; type: functional
# Procedure, shortened: (§1)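 Diet-induced obese C57Bl/6J mice were used: 6 months old, on high-fat diet for 4 months, n = 9 per dose. Oral doses were 7.5, 15 and 30 mg/kg. Basal blood glucose lowering was read at 2 and 4 h post-dose.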
# [13] = Dissociation constant, pKa of the compound; type: physicochemical
# [14] = Tmax in C57Bl/6J mouse at 30 mg/kg, po; type: ADME, organism-based; set-up: dose 30 mg/kg, route oral; settings: in vivo
# [15] = Volume of distribution at steady state in dog at 10 mg/kg, iv; type: ADME, organism-based, Canis lupus familiaris; set-up: dose 10 mg/kg, route intravenous; settings: in vivo, read-out: Vdss
# Mus musculus [16] = test: Antidiabetic activity in diet induced obese C57Bl/6J mouse assessed as reduction in blood glucose level at 15 mg/kg, po after 2 to 4 hrs; type: functional; set-up: scale not given: the % may be the effect or the level left; procedure, shortened: as §1
# [17] = Fraction unbound in human plasma; type: ADME, cell-free
# [18] = target: Voltage-gated inwardly rectifying potassium channel KCNH2 (Homo sapiens, UniProt Q12809); test: Inhibition of human ERG channel
# Procedure, shortened: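 hERG potassium channel current was measured by patch clamp at varied concentrations. IC50 was taken from the concentration-dependent inhibition.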
# [19] = Inhibition of cytochrome P450 (unknown origin); type: ADME, Homo sapiens
# Procedure, shortened: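 IC50 was measured against 7 CYP isoforms.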
# [20] = Cmax in C57Bl/6J mouse at 30 mg/kg, po; type: ADME, organism-based; set-up: dose 30 mg/kg, route oral; settings: in vivo
# Liver microsomes = test: Covalent binding to human liver microsomes after 30 mins in presence of NADPH per mg of protein; type: ADME, Microsome; settings: 0.5 h
# Procedure, shortened: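 Covalent binding to human liver microsomes was measured with NADPH over 30 min. It is expressed per mg protein.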
# [21] = Apparent permeability of the compound across human Caco2 cells; type: ADME, cell-based; settings: Caco-2
# Mus musculus [22] = test: Antidiabetic activity in diet induced obese C57Bl/6J mouse assessed as reduction in blood glucose level at 30 mg/kg, po after 2 to 4 hrs; type: functional; set-up: scale not given: the % may be the effect or the level left; procedure, shortened: as §1
# [23] = Solubility of the compound at pH 7.4; type: physicochemical; settings: buffer
# [24] = target: T1, Hexokinase-4 (Homo sapiens); test: Activation of human recombinant glucokinase using glucose as substrate
# Procedure, shortened: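 Recombinant human GK was run across a range of glucose concentrations with varied activator levels. Vmax and the glucose SC0.5 (concentration reaching half Vmax) were derived.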
# [25] = Clearance in dog at 10 mg/kg, iv; type: ADME, organism-based, Canis lupus familiaris; set-up: dose 10 mg/kg, route intravenous; settings: in vivo
# [26] = Volume of distribution at steady state in C57Bl/6J mouse at 10 mg/kg, iv; type: ADME, organism-based; set-up: dose 10 mg/kg, route intravenous; settings: in vivo, read-out: Vdss
# [27] = Metabolic stability in human hepatocytes after 3 hrs by LC-MS/MS analysis; type: ADME, cell-based, Hepatocyte; settings: read-out: Stability
# [28] = Tmax in dog at 30 mg/kg, po; type: ADME, organism-based, Canis lupus familiaris; set-up: dose 30 mg/kg, route oral; settings: in vivo
# [29] = AUC (0 to infinity) in dog at 10 mg/kg, iv; type: ADME, organism-based, Canis lupus familiaris; set-up: time infinity, dose 10 mg/kg, route intravenous; settings: plasma
# hERG (KCNH2), sequence (Q12809 whole entry): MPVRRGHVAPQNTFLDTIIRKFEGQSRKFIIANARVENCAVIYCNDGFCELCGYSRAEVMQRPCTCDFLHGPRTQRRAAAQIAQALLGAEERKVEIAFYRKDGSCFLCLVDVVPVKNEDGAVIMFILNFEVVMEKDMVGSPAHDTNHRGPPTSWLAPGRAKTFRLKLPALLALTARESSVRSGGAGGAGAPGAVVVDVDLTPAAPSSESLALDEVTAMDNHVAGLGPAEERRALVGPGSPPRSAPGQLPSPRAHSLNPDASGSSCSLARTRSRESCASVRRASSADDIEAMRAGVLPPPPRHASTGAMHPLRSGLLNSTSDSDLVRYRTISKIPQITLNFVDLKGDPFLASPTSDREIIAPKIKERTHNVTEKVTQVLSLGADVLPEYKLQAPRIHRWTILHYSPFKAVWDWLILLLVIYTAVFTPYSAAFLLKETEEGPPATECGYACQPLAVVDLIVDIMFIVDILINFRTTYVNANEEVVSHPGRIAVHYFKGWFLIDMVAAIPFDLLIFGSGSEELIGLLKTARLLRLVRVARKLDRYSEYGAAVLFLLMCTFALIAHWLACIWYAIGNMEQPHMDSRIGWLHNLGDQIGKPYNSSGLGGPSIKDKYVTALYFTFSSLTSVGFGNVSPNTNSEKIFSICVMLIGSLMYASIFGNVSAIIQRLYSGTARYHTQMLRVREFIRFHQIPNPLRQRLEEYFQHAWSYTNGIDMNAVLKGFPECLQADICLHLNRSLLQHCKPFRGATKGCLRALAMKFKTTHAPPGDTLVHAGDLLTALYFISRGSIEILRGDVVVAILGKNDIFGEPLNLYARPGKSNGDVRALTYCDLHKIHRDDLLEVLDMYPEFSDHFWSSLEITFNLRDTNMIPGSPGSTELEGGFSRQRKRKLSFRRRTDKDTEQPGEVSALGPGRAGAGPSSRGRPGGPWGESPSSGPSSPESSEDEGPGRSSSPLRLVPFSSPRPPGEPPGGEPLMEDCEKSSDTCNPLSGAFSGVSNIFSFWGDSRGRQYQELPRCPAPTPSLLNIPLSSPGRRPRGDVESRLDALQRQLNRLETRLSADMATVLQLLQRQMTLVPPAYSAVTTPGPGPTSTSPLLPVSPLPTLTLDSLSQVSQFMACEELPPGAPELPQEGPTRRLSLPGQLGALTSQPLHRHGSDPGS
# Voltage-gated inwardly rectifying potassium channel KCNH2, sequence (Q12809 whole entry): as above
smiles,measurement,setting,value
CS(=O)(=O)c1ccc(C(CC2CCOCC2)C(=O)Nc2cnccn2)cc1Cl (stereo not given),Activity,Mus musculus [1],-5.6%
same,Activity,[2],1.4 µM
same,inhibition at 10 µM,hERG (KCNH2),8.1%
CS(=O)(=O)c1ccc([C@@H](CC2CCCC2)C(=O)Nc2cnccn2)cc1Cl,Activity,Mus musculus [1],-53%
same,Activity,[2],0.11 µM
CS(=O)(=O)c1ccc([C@@H](CC2CCCC2)C(=O)Nc2cnc(OC[C@H](O)CO)cn2)cc1Cl,Activity,Mus musculus [1],-38%
same,Activity,[2],0.19 µM
CS(=O)(=O)c1ccc([C@@H](CC2CCCC2)C(=O)Nc2cnc(C#CC3(O)CCOCC3)cn2)cc1Cl,Activity,Mus musculus [1],-45%
same,Activity,[2],0.075 µM
COc1cc(C(CC2CCCC2)C(=O)Nc2cnccn2)ccc1S(C)(=O)=O (stereo not given),Activity,[2],1.9 µM
same,inhibition at 10 µM,hERG (KCNH2),36%
CC(C)(O)[C@@H](O)c1cnc(NC(=O)[C@H](CC2CCCC2)c2ccc(S(C)(=O)=O)c(Cl)c2)cn1,Activity,Mus musculus [1],-44%
same,Activity,[2],0.31 µM
CS(=O)(=O)c1ccc([C@@H](CC2CCCC2)C(=O)Nc2cnc(C(=O)NO)cn2)cc1Cl,Activity,Mus musculus [1],-14%
same,Activity,[2],0.41 µM
same,inhibition at 10 µM,hERG (KCNH2),37%
CC(C)(O)C#Cc1cnc(NC(=O)[C@H](CC2CCCC2)c2ccc(S(C)(=O)=O)c(Cl)c2)cn1,Activity,Mus musculus [1],-48%
same,Activity,[2],0.056 µM
CS(=O)(=O)c1ccc([C@@H](CC2CCCC2)C(=O)Nc2cnc(/C(N)=N\O)cn2)cc1Cl,Activity,Mus musculus [1],-53%
same,Activity,[2],0.037 µM
same,inhibition at 10 µM,hERG (KCNH2),50%
CS(=O)(=O)c1ccc([C@@H](CC2CCCC2)C(=O)Nc2cnc(OC[C@@H](O)CO)cn2)cc1Cl,Activity,Mus musculus [1],-29%
same,Activity,[2],0.3 µM
COCC#Cc1cnc(NC(=O)[C@H](CC2CCCC2)c2ccc(S(C)(=O)=O)c(Cl)c2)cn1,Activity,Mus musculus [1],-49%
same,Activity,[2],0.14 µM
same,inhibition at 10 µM,hERG (KCNH2),53%
CS(=O)(=O)c1ccc(C(CC2CCOC2)C(=O)Nc2cnccn2)cc1Cl (stereo not given),Activity,[2],3.6 µM
CS(=O)(=O)c1ccc([C@@H](CC2CCCC2)C(=O)Nc2cnc([C@@H](O)CO)cn2)cc1Cl,Activity,Mus musculus [1],-35%
same,Activity,[2],1.1 µM
same,inhibition at 10 µM,hERG (KCNH2),21%
CS(=O)(=O)c1ccc([C@@H](CC2CCCC2)C(=O)Nc2cnc([C@H](O)CO)cn2)cc1Cl,Activity,Mus musculus [3],Dose-dependent effect
same,Cmax,[4],3790 ng/mL
same,clearance,[5],20.8 mL/min/kg
same,AUC(0-inf),[6],54500 ng·h/mL
same,logD,[7],2.7
same,AUC(0-inf),[8],8010 ng·h/mL
same,AUC(0-inf),[9],12100 ng·h/mL
same,bioavailability,[10],84%
same,Activity,Mus musculus [1],-44%
same,bioavailability,[11],50.3%
same,ED25,Mus musculus [12],10 mg/kg
same,Activity,[2],0.26 µM
same,pKa,[13],11.4
same,Tmax,[14],4 h
same,Vd,[15],1.69 L/kg
same,Activity,Mus musculus [16],32%
same,fraction unbound,[17],0.1
same,IC50,[18],70 µM
same,IC50,[19],> 30 µM
same,Cmax,[20],1310 ng/mL
same,Activity,Liver microsomes,33 pmol
same,Papp,[21],3.36 ×10⁻⁶ cm/s
same,Activity,Mus musculus [22],45%
same,inhibition at 10 µM,hERG (KCNH2),22%
same,solubility,[23],170 µg/mL
same,Activity,[24],Dose-dependent effect
same,clearance,[25],8 mL/min/kg
same,Vd,[26],1.44 L/kg
same,remaining at 3 h,[27],95%
same,Tmax,[28],7.3 h
same,AUC(0-inf),[29],21600 ng·h/mL
C/C(=N/O)c1cnc(NC(=O)[C@H](CC2CCCC2)c2ccc(S(C)(=O)=O)c(Cl)c2)cn1,Activity,Mus musculus [1],-43%
same,Activity,[2],0.059 µM
same,inhibition at 10 µM,hERG (KCNH2),73%
CN(C)CC#Cc1cnc(NC(=O)[C@H](CC2CCCC2)c2ccc(S(C)(=O)=O)c(Cl)c2)cn1,Activity,Mus musculus [1],-46%
same,Activity,[2],0.11 µM
same,inhibition at 10 µM,hERG (KCNH2),86%
CS(=O)(=O)Cc1cnc(NC(=O)[C@H](CC2CCCC2)c2ccc(S(C)(=O)=O)c(Cl)c2)cn1,Activity,Mus musculus [1],-39%
same,Activity,[2],0.26 µM
C[S+]([O-])c1cnc(NC(=O)[C@H](CC2CCCC2)c2ccc(S(C)(=O)=O)c(Cl)c2)cn1 (stereo not given in full),Activity,Mus musculus [1],-26%
same,Activity,[2],0.4 µM
same,inhibition at 10 µM,hERG (KCNH2),27%
CS(=O)(=O)c1ccc([C@@H](CC2CCCC2)C(=O)Nc2cnc(CCC3(O)CCOCC3)cn2)cc1Cl,Activity,Mus musculus [1],-43%
same,Activity,[2],0.13 µM
same,inhibition at 10 µM,hERG (KCNH2),40%
CS(=O)(=O)c1ccc([C@@H](CC2CCCC2)C(=O)Nc2cnc(C#CCO)cn2)cc1Cl,Activity,Mus musculus [1],-46%
same,Activity,[2],0.022 µM
same,inhibition at 10 µM,hERG (KCNH2),46%
CSc1cnc(NC(=O)[C@H](CC2CCCC2)c2ccc(S(C)(=O)=O)c(Cl)c2)cn1,Activity,Mus musculus [1],-26%
same,Activity,[2],0.054 µM
